These results are taken from ChEMBL document CHEMBL1250442, “Inhibiting gene expression at transcription start sites in chromosomal DNA with antigene RNAs” (Nat Chem Biol, 2005).

Test [1] concerns T47D. In words: Inhibition of PR-A mRNA gene expression in human T47D cells at 100 nM by syber green assay. The class given is functional. The method in brief: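 T47D cells plated at 80,000/well without antibiotics two days before Oligofectamine transfection with agRNA duplex (25 or 100 nM final); medium changed at 24 h, harvest day 5 unless stated otherwise. TRIzol total RNA; PR mRNA by real-time PCR with SYBR Green: 50 °C 2 min, 95 °C 10 min, 40 cycles 95 °C 15 s/60 °C 1 min.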

The test system of test [2] is T47D. In words: Inhibition of cyclooxygenase-2 expression in human T47D cells at 25 nM by syber green assay. The format is functional, cell-based.
For test [3], the system named is T47D. Nature of the test: Inhibition of PR-A gene expression in human T47D cells at 25 nM by syber green assay in presence of 10 nM estradiol. The format is functional, cell-based.
Test [4] concerns T47D. Nature of the test: Inhibition of PR-B mRNA gene expression in human T47D cells at 100 nM by syber green assay. The class given is functional. In a few lines: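 T47D cells in RPMI-1640 with 10% FBS, NEAA, insulin, 37 °C, 5% CO2. Plated two days before transfection without antibiotics. Oligofectamine-mediated duplex RNA transfection at 100 nM final, medium changed at 24 h, harvest five days post-transfection. Total RNA extracted with TRIzol. hPR mRNA quantified by SYBR Green qPCR: 50 °C 2 min, 95 °C 10 min, then 40 cycles of 95 °C 15 s / 60 °C 1 min.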

The subject of test [5] is T47D. Nature of the test: Inhibition of androgen receptor expression in human T47D cells after 12 days at 100 nM by syber green assay. The class given is functional, cell-based. The method in brief:
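AR expression in T47D cells, grown in RPMI-1640 with 10% FBS, NEAA and insulin. Plated antibiotic-free two days before Oligofectamine transfection with 100 nM duplex RNA; medium replaced after 24 h. TRIzol total RNA. SYBR Green real-time PCR: 50 °C 2 min, 95 °C 10 min, 40 cycles of 95 °C 15 s and 60 °C 1 min.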

The subject of test [6] is T47D. In words: Inhibition of PR-B gene expression in human T47D cells at 25 nM by syber green assay in presence of 10 nM estradiol. The class given is functional, cell-based.

Active and inactive are the calls of the source. The rule behind the calls is not given here.

Turning to `Cc1cn(CC(=O)N(CCNC(=O)CN(CCNC(=O)CN(CCNC(=O)CN(CCNC(=O)CN(CCNC(=O)CN(CCNC(=O)CN(CCNC(=O)CN(CCNC(=O)CN(CCNC(=O)CN(CCNC(=O)CN(CCNC(=O)CN(CCNC(=O)CN(CCNC(=O)CN(CCNC(=O)CN(CCNC(=O)CN(CCNC(=O)CN(CCNC(=O)CN(CCNC(=O)CN(CCNC(=O)CN(CCNC(=O)CN)C(=O)Cn2ccc(=O)[nH]c2=O)C(=O)Cn2ccc(=O)[nH]c2=O)C(=O)Cn2cnc3c(N)ncnc32)C(=O)Cn2cnc3c(=O)[nH]c(N)nc32)C(=O)Cn2ccc(N)nc2=O)C(=O)Cn2cnc3c(=O)[nH]c(N)nc32)C(=O)Cn2cnc3c(N)ncnc32)C(=O)Cn2ccc(N)nc2=O)C(=O)Cn2ccc(N)nc2=O)C(=O)Cn2cnc3c(N)ncnc32)C(=O)Cn2cnc3c(N)ncnc32)C(=O)Cn2ccc(=O)[nH]c2=O)C(=O)Cn2ccc(=O)[nH]c2=O)C(=O)Cn2cnc3c(=O)[nH]c(N)nc32)C(=O)Cn2ccc(=O)[nH]c2=O)C(=O)Cn2ccc(N)nc2=O)C(=O)Cn2cnc3c(N)ncnc32)C(=O)Cn2ccc(=O)[nH]c2=O)C(=O)Cn2cnc3c(N)ncnc32)CC(=O)NCCN(CC(=O)NCC(=O)O)C(=O)Cn2cc(C)c(=O)[nH]c2=O)c(=O)[nH]c1=O`, the inhibition at 0.1 µM in the test with T47D [1] and in the test with T47D [4] was 81% in each case. The inhibition entry in the test on T47D [2] and with T47D [3] was “Active” throughout.
Regarding `Cc1cn(CC(=O)N(CCNC(=O)CN(CCNC(=O)CN(CCNC(=O)CN(CCNC(=O)CN(CCNC(=O)CN(CCNC(=O)CN(CCNC(=O)CN(CCNC(=O)CN(CCNC(=O)CN(CCNC(=O)CN(CCNC(=O)CN(CCNC(=O)CN(CCNC(=O)CN(CCNC(=O)CN(CCNC(=O)CN(CCNC(=O)CN(CCNC(=O)CN(CCNC(=O)CN(CCNC(=O)CN(CCNC(=O)CN)C(=O)Cn2cnc3c(=O)[nH]c(N)nc32)C(=O)Cn2ccc(N)nc2=O)C(=O)Cn2ccc(=O)[nH]c2=O)C(=O)Cn2ccc(N)nc2=O)C(=O)Cn2ccc(=O)[nH]c2=O)C(=O)Cn2ccc(N)nc2=O)C(=O)Cn2ccc(N)nc2=O)C(=O)Cn2cnc3c(N)ncnc32)C(=O)Cn2ccc(N)nc2=O)C(=O)Cn2ccc(N)nc2=O)C(=O)Cn2ccc(=O)[nH]c2=O)C(=O)Cn2ccc(N)nc2=O)C(=O)Cn2ccc(N)nc2=O)C(=O)Cn2ccc(N)nc2=O)C(=O)Cn2cnc3c(N)ncnc32)C(=O)Cn2cnc3c(=O)[nH]c(N)nc32)C(=O)Cn2ccc(N)nc2=O)C(=O)Cn2cnc3c(=O)[nH]c(N)nc32)C(=O)Cn2ccc(N)nc2=O)CC(=O)NCCN(CC(=O)NCC(=O)O)C(=O)Cn2cc(C)c(=O)[nH]c2=O)c(=O)[nH]c1=O`, the inhibition at 0.1 µM in the test with T47D [1] and in the test on T47D [4] was 92% in each case. For the same compound, the inhibition result with T47D [5], with T47D [3] and with T47D [6] was “Active” in each case.
`Cc1cn(CC(=O)N(CCNC(=O)CN(CCNC(=O)CN(CCNC(=O)CN(CCNC(=O)CN(CCNC(=O)CN(CCNC(=O)CN(CCNC(=O)CN(CCNC(=O)CN(CCNC(=O)CN(CCNC(=O)CN(CCNC(=O)CN(CCNC(=O)CN(CCNC(=O)CN(CCNC(=O)CN(CCNC(=O)CN(CCNC(=O)CN(CCNC(=O)CN(CCNC(=O)CN(CCNC(=O)CN(CCNC(=O)CN)C(=O)Cn2cnc3c(=O)[nH]c(N)nc32)C(=O)Cn2cnc3c(=O)[nH]c(N)nc32)C(=O)Cn2cnc3c(=O)[nH]c(N)nc32)C(=O)Cn2cnc3c(=O)[nH]c(N)nc32)C(=O)Cn2ccc(N)nc2=O)C(=O)Cn2cnc3c(=O)[nH]c(N)nc32)C(=O)Cn2ccc(N)nc2=O)C(=O)Cn2ccc(=O)[nH]c2=O)C(=O)Cn2cnc3c(=O)[nH]c(N)nc32)C(=O)Cn2cnc3c(=O)[nH]c(N)nc32)C(=O)Cn2cnc3c(=O)[nH]c(N)nc32)C(=O)Cn2cnc3c(N)ncnc32)C(=O)Cn2cnc3c(=O)[nH]c(N)nc32)C(=O)Cn2cnc3c(=O)[nH]c(N)nc32)C(=O)Cn2ccc(=O)[nH]c2=O)C(=O)Cn2cnc3c(=O)[nH]c(N)nc32)C(=O)Cn2cnc3c(=O)[nH]c(N)nc32)C(=O)Cn2cnc3c(N)ncnc32)C(=O)Cn2cnc3c(=O)[nH]c(N)nc32)CC(=O)NCCN(CC(=O)NCC(=O)O)C(=O)Cn2cc(C)c(=O)[nH]c2=O)c(=O)[nH]c1=O`: the inhibition at 0.1 µM with T47D [1] and with T47D [4] was 39% in each case. Also, the inhibition entry in the test with T47D [5], with T47D [3] and with T47D [6] was “Active” each time.
As to `Cc1cn(CC(=O)N(CCNC(=O)CN(CCNC(=O)CN(CCNC(=O)CN(CCNC(=O)CN(CCNC(=O)CN(CCNC(=O)CN(CCNC(=O)CN(CCNC(=O)CN(CCNC(=O)CN(CCNC(=O)CN(CCNC(=O)CN(CCNC(=O)CN(CCNC(=O)CN(CCNC(=O)CN(CCNC(=O)CN(CCNC(=O)CN(CCNC(=O)CN(CCNC(=O)CN(CCNC(=O)CN(CCNC(=O)CN)C(=O)Cn2ccc(=O)[nH]c2=O)C(=O)Cn2ccc(N)nc2=O)C(=O)Cn2ccc(N)nc2=O)C(=O)Cn2cnc3c(N)ncnc32)C(=O)Cn2ccc(N)nc2=O)C(=O)Cn2ccc(N)nc2=O)C(=O)Cn2ccc(=O)[nH]c2=O)C(=O)Cn2ccc(N)nc2=O)C(=O)Cn2ccc(N)nc2=O)C(=O)Cn2ccc(N)nc2=O)C(=O)Cn2cnc3c(N)ncnc32)C(=O)Cn2cnc3c(=O)[nH]c(N)nc32)C(=O)Cn2ccc(N)nc2=O)C(=O)Cn2cnc3c(=O)[nH]c(N)nc32)C(=O)Cn2ccc(N)nc2=O)C(=O)Cn2ccc(N)nc2=O)C(=O)Cn2ccc(N)nc2=O)C(=O)Cn2ccc(N)nc2=O)C(=O)Cn2ccc(N)nc2=O)CC(=O)NCCN(CC(=O)NCC(=O)O)C(=O)Cn2cc(C)c(=O)[nH]c2=O)c(=O)[nH]c1=O`, the inhibition at 0.1 µM with T47D [1] and with T47D [4] was 34% in each case. Moreover, the inhibition entry in the test with T47D [5], in the test on T47D [3] and in the test on T47D [6] was “Active” in each case.
Take `Cc1cn(CC(=O)N(CCNC(=O)CN(CCNC(=O)CN(CCNC(=O)CN(CCNC(=O)CN(CCNC(=O)CN(CCNC(=O)CN(CCNC(=O)CN(CCNC(=O)CN(CCNC(=O)CN(CCNC(=O)CN(CCNC(=O)CN(CCNC(=O)CN(CCNC(=O)CN(CCNC(=O)CN(CCNC(=O)CN(CCNC(=O)CN(CCNC(=O)CN(CCNC(=O)CN(CCNC(=O)CN(CCNC(=O)CN)C(=O)Cn2ccc(N)nc2=O)C(=O)Cn2cnc3c(N)ncnc32)C(=O)Cn2ccc(N)nc2=O)C(=O)Cn2ccc(N)nc2=O)C(=O)Cn2ccc(=O)[nH]c2=O)C(=O)Cn2ccc(N)nc2=O)C(=O)Cn2ccc(N)nc2=O)C(=O)Cn2ccc(N)nc2=O)C(=O)Cn2cnc3c(N)ncnc32)C(=O)Cn2cnc3c(=O)[nH]c(N)nc32)C(=O)Cn2ccc(N)nc2=O)C(=O)Cn2cnc3c(=O)[nH]c(N)nc32)C(=O)Cn2ccc(N)nc2=O)C(=O)Cn2ccc(N)nc2=O)C(=O)Cn2ccc(N)nc2=O)C(=O)Cn2ccc(N)nc2=O)C(=O)Cn2ccc(N)nc2=O)C(=O)Cn2ccc(=O)[nH]c2=O)C(=O)Cn2ccc(N)nc2=O)CC(=O)NCCN(CC(=O)NCC(=O)O)C(=O)Cn2cc(C)c(=O)[nH]c2=O)c(=O)[nH]c1=O`: the inhibition at 0.1 µM with T47D [1] and in the test on T47D [4] was 100% throughout. For the same compound, the inhibition entry in the test on T47D [5], in the test with T47D [3] and with T47D [6] was “Active” each time.
